Active and inactive are the calls of the source. The rule behind the calls is not given here.
What was measured:
[1] = test system: Human alphaherpesvirus 1; experiment: Antiviral activity against Herpes simplex virus 1 by tissue culture assay; format: functional, organism-based
[2] = test system: Human rhinovirus A13; experiment: Antiviral activity against Rhinovirus 13 by tissue culture assay; format: functional
[3] = test system: Human respirovirus 3; experiment: Antiviral activity against Parainfluenza virus 3 by tissue culture assay; format: functional, organism-based
[4] = target: T1, Hypoxanthine-guanine phosphoribosyltransferase (Mus musculus) (UniProt P00493); experiment: Inhibition of hypoxanthine phosphoribosyltransferase in mouse Ehrlich ascites tumor cells assessed as decrease in purine nucleotide biosynthesis using [14C]hypoxanthine as substrate at 100 uM incubated for 20 mins followed by substrate addition for 60 mins by thin layer chromatography
T1 sequence (whole entry): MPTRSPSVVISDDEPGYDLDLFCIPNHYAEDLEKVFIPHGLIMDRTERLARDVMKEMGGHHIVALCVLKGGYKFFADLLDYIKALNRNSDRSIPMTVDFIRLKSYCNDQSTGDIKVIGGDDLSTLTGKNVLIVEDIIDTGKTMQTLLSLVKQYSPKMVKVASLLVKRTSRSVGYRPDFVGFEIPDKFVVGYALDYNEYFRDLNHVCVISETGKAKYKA
Procedure, shortened: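 Ehrlich ascites tumor cell suspensions were preincubated 20 min with compound at 100 μM. [14C]Hypoxanthine was then added at 100 μM for a further 60 min. Cells were disrupted, and adenine and guanine nucleotides were resolved by TLC. Radioactivity in individual nucleotides of treated cells was compared with untreated cells to derive apparent purine-metabolism enzyme rates and their inhibition.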

## O=C1c2ccccc2C(=O)c2nn([C@@H]3O[C@H](CO)[C@@H](O)[C@H]3O)nc21
[1]
  Activity: inactive
[2]
  Activity: inactive
[3]
  Activity: inactive
[4]
  inhibition: 72%

## O=C1c2ccccc2C(=O)c2c1ncn2[C@@H]1O[C@H](CO)[C@@H](O)[C@H]1O
[1]
  Activity: inactive
[2]
  Activity: inactive
[3]
  Activity: inactive
[4]
  inhibition: 68%

## O=C1c2ccccc2C(=O)c2[nH]cnc21
[1]
  Activity: inactive
[2]
  Activity: inactive
[3]
  Activity: inactive
[4]
  inhibition: 82%

## O=C1c2ccccc2C(=O)c2nn([C@@H]3O[C@H](CO)[C@@H](O)[C@H]3O)cc21
[1]
  Activity: inactive
[2]
  Activity: inactive
[3]
  Activity: inactive
[4]
  inhibition: 0%

## O=C1c2ccccc2C(=O)c2[nH]ncc21
[1]
  Activity: inactive
[2]
  Activity: inactive
[3]
  Activity: inactive
[4]
  inhibition: 5%

## O=C1c2ccccc2C(=O)c2[nH]nnc21
[1]
  Activity: inactive
[2]
  Activity: inactive
[3]
  Activity: inactive
[4]
  inhibition: 1%
